In the library only some 0.61% were active in any assay of this set; here they are far more common.
XiGFP reactiv: X-chromosome reactivation activator; activation, % at 7.58 µM; 360,000 compounds, 0.055% hits; XiGFP mouse fibroblasts, % GFP-positive cells imaging, 3 d; cells co-treated with 5-aza-dC sensitizer; scaled so ellipticine positive control = 100%;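 active means mean normalized replicate activation at least 10% and every replicate at or above 10%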;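 further: 0% = median of on-plate neutral control wells and 100% = ellipticine 6 µM median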
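Material: SV40-immortalized XiGFP fibroblast cells, line 68-5-11 | Buffer or medium: DMEM containing 5-aza-dC | Dosing: One concentration, pinned | Times: 3 d treatment, 15 min room-temperature fixation | Controls: Ellipticine 6 µM positive control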
E-sel inducer: induces E-selectin expression in human endothelial cells | activation, % at 7.58 µM | P16581 | HUVEC E-selectin immunofluorescence imaging; normalized: neutral wells 0, TNF-alpha wells 100 | AID 686992 | 260,000 compounds, 0.37% hits;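 active means mean E-selectin-positive cell signal at least 10% of the positive control, reached in at least 60% of replicates, without over 20% cell loss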
Target sequence (P16581 whole entry, looked up): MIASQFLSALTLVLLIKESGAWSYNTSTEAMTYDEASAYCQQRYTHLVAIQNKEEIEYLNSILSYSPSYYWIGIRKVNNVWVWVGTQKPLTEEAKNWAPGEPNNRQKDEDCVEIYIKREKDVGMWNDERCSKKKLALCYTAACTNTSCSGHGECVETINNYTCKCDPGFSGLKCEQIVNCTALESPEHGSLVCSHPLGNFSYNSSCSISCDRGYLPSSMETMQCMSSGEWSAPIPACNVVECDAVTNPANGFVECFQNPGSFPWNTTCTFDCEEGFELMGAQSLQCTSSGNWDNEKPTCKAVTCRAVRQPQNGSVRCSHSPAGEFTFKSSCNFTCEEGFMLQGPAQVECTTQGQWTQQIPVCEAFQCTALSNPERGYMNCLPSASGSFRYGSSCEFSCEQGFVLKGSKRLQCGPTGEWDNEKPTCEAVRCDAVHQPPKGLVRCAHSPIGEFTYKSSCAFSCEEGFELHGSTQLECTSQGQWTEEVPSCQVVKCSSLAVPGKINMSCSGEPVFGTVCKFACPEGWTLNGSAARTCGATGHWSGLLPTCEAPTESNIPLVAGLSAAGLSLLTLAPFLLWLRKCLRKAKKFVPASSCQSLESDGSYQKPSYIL
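Test system – human umbilical vein endothelial cells (HUVEC), E-selectin induction · Input – 3,000 HUVEC seeded per well · Buffer or medium – EGM-2, gelatin · Compound dosing – single-point compound dose · Detection – immunofluorescence imaging · Measure – percent E-selectin-positive cells · Controls – TNF-alpha high, DMSO low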
F508del corr: correctors of CFTR F508del function in bronchial epithelial cells. CFBE cells, YFP halide quenching; stimulated with forskolin plus potentiator P3; % fluorescence drop versus neutral controls. activity (quench increase), % at 7.58 µM. 350,000 compounds, 0.36% hits;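 active means mean added fluorescence quench of at least 8% versus neutral control, with both replicates also reaching 8%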;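 further: cells transiently co-express mutant CFTR-F508del with the halide-sensitive YFP; corrector assay measuring rescue of mutant channel to the surface after 24 h compound exposure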
Active calls of the source: *.

What do the screens show for `Nc1ncn([C@H]2C[C@H](O)[C@@H](CO)O2)c(=O)n1`?
XiGFP reactiv: 4.7; E-sel inducer: -0.2; F508del corr: 0.6

How did COC(=O)Cn1c(=NC(=O)c2cc(-c3cccs3)nc3ccccc23)sc2cc(S(N)(=O)=O)ccc21 do in these assays?
XiGFP reactiv: 0.0; E-sel inducer: -1.2; F508del corr: 9.5*

What do the screens show for `COc1cc(NC(=O)N2CCNC2=O)cc(C(=O)Nc2cccc(C(F)(F)F)c2)c1`?
XiGFP reactiv: 0.0; E-sel inducer: 2.0; F508del corr: 8.0*

What do the screens show for `CCCNC(=O)N1[C@H](CO)[C@@H](c2ccccc2)[C@@H]1C#N`?
XiGFP reactiv: -0.1; E-sel inducer: -0.5; F508del corr: 0.6

What do the screens show for `Cc1noc(C)c1COc1ccccc1C(=O)N1CCN(S(=O)(=O)c2ccc(F)c(F)c2)CC1`?
XiGFP reactiv: 0.0; E-sel inducer: 94.1*; F508del corr: 1.1

How did O=C(CN1CCOCC1)N1CCCCN2[C@@H](CO)[C@@H](c3ccc(C#Cc4ccccc4)cc3)[C@@H]2C1 do in these assays?
XiGFP reactiv: 0.1; E-sel inducer: -0.3; F508del corr: -6.2

What do the screens show for `Cc1noc(C)c1S(=O)(=O)N(C)C[C@H]1OCc2ccccc2-c2ccccc2C(=O)N([C@H](C)CO)C[C@H]1C`?
XiGFP reactiv: 0.3; E-sel inducer: 0.4; F508del corr: 1.6

Results for Cc1ccc(S(=O)(=O)N(Cc2cc3ccccc3[nH]c2=O)c2cccc(C)c2)cc1 ?
XiGFP reactiv: -0.1; E-sel inducer: 1.9; F508del corr: 14.4*

Results for Fc1ccc(NC(=S)N2CCN(c3cccc(C(F)(F)F)c3)CC2)cc1 ?
XiGFP reactiv: 0.1; E-sel inducer: 147.8*

What do the screens show for `Cc1cccc(-n2c(SCC(=O)Nc3ncc(Cl)cc3Cl)nc3ccccc32)c1`?
XiGFP reactiv: 0.2; E-sel inducer: 1.1

What do the screens show for `CC(C)C#Cc1ccc2c(c1)O[C@H](CN(C)C(=O)Cc1ccccn1)[C@@H](C)CN([C@H](C)CO)S2(=O)=O`?
XiGFP reactiv: -1.3; E-sel inducer: 0.3; F508del corr: 1.6

How did C[C@@H]1CN([C@@H](C)CO)C(=O)c2cc(-c3ccccc3)cnc2O[C@H]1CN(C)C(=O)C1CCOCC1 do in these assays?
XiGFP reactiv: -0.3; E-sel inducer: -0.1; F508del corr: -2.9

What do the screens show for `CC(=O)N(C)C[C@@H]1Oc2cc(C#Cc3ccc(F)cc3)ccc2S(=O)(=O)N([C@H](C)CO)C[C@@H]1C`?
XiGFP reactiv: -0.7; E-sel inducer: 0.0; F508del corr: 8.0*

What do the screens show for `C[C@H](CO)N1C[C@H](C)[C@@H](CN(C)C(=O)NC2CCCCC2)Oc2cc(C#Cc3cccc(F)c3)ccc2S1(=O)=O`?
XiGFP reactiv: -0.7; E-sel inducer: 0.5; F508del corr: 1.2

Results for O=C(C1CCOCC1)N1CC(=O)N2[C@@H](CO)[C@H](c3ccc(C#CC4CC4)cc3)[C@@H]2C1 ?
XiGFP reactiv: -0.1; E-sel inducer: -0.1; F508del corr: -1.2

Results for COc1ccc(NC(=O)Nc2ccc3c(c2)C(=O)N([C@H](C)CO)C[C@@H](C)[C@H](CN(C)C(=O)c2ccccc2)OCCCC[C@@H](C)O3)cc1 ?
XiGFP reactiv: 0.3; E-sel inducer: 0.0; F508del corr: 1.5

What do the screens show for `C[C@@H]1CN([C@H](C)CO)C(=O)c2cc(-c3ccc(F)cc3)cnc2O[C@@H]1CN(C)C(=O)c1ccncc1`?
XiGFP reactiv: -1.1; E-sel inducer: 0.4; F508del corr: 1.2

How did O=C(N/N=C/c1ccc(O)cc1)c1[nH]c2ccc(Br)cc2c1-c1ccccc1 do in these assays?
XiGFP reactiv: 0.1; E-sel inducer: 5.3; F508del corr: 10.0*

Results for C[C@H](CO)N1C[C@H](C)[C@@H](CN(C)S(C)(=O)=O)Oc2ccc(NC(=O)c3ccncc3)cc2CC1=O ?
XiGFP reactiv: 0.0; E-sel inducer: 2.0; F508del corr: 3.6

How did Cn1c(C(=O)c2ccccc2[N+](=O)[O-])nc2ccccc21 do in these assays?
XiGFP reactiv: 0.0; F508del corr: 8.6*

How did CC(=O)NC[C@@H]1[C@@H](c2ccc(-c3cccnc3)cc2)[C@@H](CO)N1C(=O)C1CC1 do in these assays?
XiGFP reactiv: 0.0; E-sel inducer: -0.3; F508del corr: -2.1

How did COc1cc(C(O)CO)ccc1O (centres undefined) do in these assays?
XiGFP reactiv: 0.0; E-sel inducer: 2.5; F508del corr: 3.0

Results for Cc1nn(CCS(=O)(=O)c2ccc(Cl)cc2)c(C)c1Br ?
XiGFP reactiv: 0.2; E-sel inducer: 78.4*; F508del corr: -0.8

What do the screens show for `CC(=O)Nc1cccc(NC(=S)Nc2ccc(F)c(Cl)c2)c1`?
XiGFP reactiv: 0.0; E-sel inducer: 4.1; F508del corr: -1.0

How did CCN(CC)CCNC(=O)c1cc2c(=O)n(CC)c3ccccc3c2s1 do in these assays?
XiGFP reactiv: 0.3; E-sel inducer: 63.2*; F508del corr: 3.2

Results for C[C@H](CO)N1C[C@H](C)[C@@H](CN(C)S(=O)(=O)c2cn(C)cn2)Oc2c(NC(=O)C3CCCCC3)cccc2C1=O ?
XiGFP reactiv: 0.0; E-sel inducer: 0.2; F508del corr: 1.0

Results for O=C(Nc1cccc(F)c1)N1CC(=O)N2[C@H](C1)[C@@H](c1ccc(C#CC3CC3)cc1)[C@@H]2CO ?
XiGFP reactiv: 0.4; E-sel inducer: 0.3; F508del corr: 2.4

How did C[C@H]1CN([C@@H](C)CO)C(=O)c2cccc(NS(=O)(=O)c3ccc(F)cc3)c2O[C@H]1CN(C)C(=O)Nc1ccc2c(c1)OCO2 do in these assays?
XiGFP reactiv: 0.1; E-sel inducer: -0.2; F508del corr: 3.2

How did CCN[C@H]1C[C@H](C)S(=O)(=O)c2sc(S(N)(=O)=O)cc21 do in these assays?
XiGFP reactiv: -0.1; E-sel inducer: -0.4; F508del corr: 1.9

Results for CC(C)c1ccc(NC(=O)CCCN2C(=O)NC(C)(C)C2=O)cc1 ?
XiGFP reactiv: 0.0; E-sel inducer: 0.2; F508del corr: -4.1

How did O=C(NN=C1CCCC1)c1[nH]c2ccc(Cl)cc2c1-c1ccccc1 do in these assays?
XiGFP reactiv: 1.1; E-sel inducer: 0.1; F508del corr: 13.7*

How did CO[C@H]1CN(C)C(=O)c2ccc(NC(=O)NC(C)C)cc2OC[C@@H](C)N(Cc2ccccn2)C[C@H]1C do in these assays?
XiGFP reactiv: -0.4; E-sel inducer: 0.0; F508del corr: -1.7

How did O=C(NCc1ccco1)c1cc(S(=O)(=O)N2CCCC2)ccc1Cl do in these assays?
XiGFP reactiv: 0.1; E-sel inducer: -0.4; F508del corr: 2.1

How did O=C(NCC[C@H]1CC[C@H](NC(=O)C2CCC2)[C@@H](CO)O1)Nc1ccc(Cl)cc1 do in these assays?
XiGFP reactiv: -0.1; E-sel inducer: 0.6; F508del corr: 1.4

How did C[C@H]1CN([C@@H](C)CO)S(=O)(=O)c2ccc(C#Cc3ccc(F)cc3)cc2O[C@@H]1CN(C)C(=O)NC1CCCCC1 do in these assays?
XiGFP reactiv: 0.0; E-sel inducer: -3.4; F508del corr: 6.8

What do the screens show for `Cn1c(NCc2ccccc2F)nc2cc(-c3ccccc3)sc2c1=O`?
XiGFP reactiv: 0.0; E-sel inducer: -0.2; F508del corr: -3.0

High-throughput results as filed in PubChem.
